Test results published in ChEMBL document CHEMBL2169846, “Design and synthesis of Pictet-Spengler condensation products that exhibit oncogenic-RAS synthetic lethality and induce non-apoptotic cell death” (Bioorg Med Chem Lett, 2012).
The source made the active and inactive calls. The rule behind the calls is not given here.

Assays:
[1] = Cytotoxicity against human HT1299 cells after 48 hrs by alamar blue assay; type: functional; conditions: HT1299, 48 h, read-out: LC50 (the source's name)
U2OS = assay: Cytotoxicity against human U2OS cells after 48 hrs by alamar blue assay; type: functional; conditions: read-out: LC50 (the source's name)
[2] = test system: E3 ubiquitin-protein ligase Mdm2 (Homo sapiens), Q00987 [C464A]; assay: Inhibition of Mdm2 C464A mutant at 20 ug/mL after 2 hrs by cell-based luciferase assay
Chain of E3 ubiquitin-protein ligase Mdm2 (Homo sapiens), Q00987 [C464A] (Q00987 whole entry C464A): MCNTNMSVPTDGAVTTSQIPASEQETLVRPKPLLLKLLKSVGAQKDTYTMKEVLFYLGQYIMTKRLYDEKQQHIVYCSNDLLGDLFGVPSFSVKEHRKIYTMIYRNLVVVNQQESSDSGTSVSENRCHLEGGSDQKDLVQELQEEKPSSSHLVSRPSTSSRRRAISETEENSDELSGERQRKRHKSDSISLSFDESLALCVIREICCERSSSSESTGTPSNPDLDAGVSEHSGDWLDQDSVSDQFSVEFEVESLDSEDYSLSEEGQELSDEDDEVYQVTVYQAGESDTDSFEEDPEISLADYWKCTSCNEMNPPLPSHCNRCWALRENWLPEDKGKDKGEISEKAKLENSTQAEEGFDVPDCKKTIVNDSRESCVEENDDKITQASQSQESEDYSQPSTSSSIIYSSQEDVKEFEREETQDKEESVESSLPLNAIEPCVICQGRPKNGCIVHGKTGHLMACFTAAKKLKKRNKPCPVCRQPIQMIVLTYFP

[3] = Cytotoxicity against human BJeH cells expressing wild type RAS after 48 hrs by alamar blue assay; type: functional, cell-based; conditions: read-out: LC50 (the source's name)
RKO = assay: Cytotoxicity against human RKO cells after 48 hrs by alamar blue assay; type: functional; conditions: read-out: LC50 (the source's name)
[4] = molecular target: E3 ubiquitin-protein ligase Mdm2 (Homo sapiens) (UniProt Q00987); assay: Inhibition of wild type Mdm2 at 20 ug/mL after 2 hrs by cell-based luciferase assay
Chain of E3 ubiquitin-protein ligase Mdm2 (Homo sapiens) (Q00987 whole entry, looked up): as the sequence (Q00987 whole entry C464A) above, with A464C counted along it

MCF7 = assay: Cytotoxicity against human MCF7 cells after 48 hrs by alamar blue assay; type: functional; conditions: MCF7, 48 h, read-out: LC50 (the source's name)
BJeLR [5] = assay: Cytotoxicity against human BJeLR cells expressing RAS G12V mutant at 20 ug/mL after 48 hrs by alamar blue assay; type: functional, cell-based
HT-1080 = assay: Cytotoxicity against human HT1080 cells after 48 hrs by alamar blue assay; type: functional; conditions: HT-1080, 48 h, read-out: LC50 (the source's name)
[6] = Cytotoxicity against human BJeLR cells expressing RAS G12V mutant after 48 hrs by alamar blue assay; type: functional, cell-based; conditions: read-out: LC50 (the source's name)
BJeLR [7] = assay: Cytotoxicity against human BJeLR cells expressing RAS G12V mutant at 1 uM after 24 hrs by trypan blue staining; type: functional, cell-based
BJeH [8] = assay: Cytotoxicity against human BJeH cells expressing wild type RAS at 1 uM after 24 hrs by trypan blue staining; type: functional, cell-based
BJeLR [9] = assay: Cytotoxicity against human BJeLR cells expressing RAS G12V mutant at 0.57 uM at 24 hrs by trypan blue staining; type: functional, cell-based
Method in brief: (§1)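 Time-course in BJ-TERT/LT/ST/RAS^V12 cells exposed for the designated times to erastin (10 µM), test compound (30 µM) or RSL3 (0.57 µM) to follow onset of death. Data representative of duplicate experiments.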

BJeLR [10] = assay: Induction of reactive oxygen species production in human BJeLR cells expressing RAS G12V mutant after 6 hrs by DCF-based flow cytometric analysis; type: functional, cell-based
BJeLR [11] = assay: Cytotoxicity against human BJeLR cells expressing RAS G12V mutant at 0.57 uM at 12 hrs by trypan blue staining; type: functional, cell-based; method in brief: as §1
BJeH [12] = assay: Cytotoxicity against human BJeH cells expressing wild type RAS at 568 nM after 24 hrs by trypan blue staining; type: functional, cell-based
BJeH [13] = assay: Induction of reactive oxygen species production in human BJeH cells expressing wild type RAS after 6 hrs by DCF-based flow cytometric analysis; type: functional, cell-based
BJeH [14] = assay: Cytotoxicity against human BJeH cells expressing wild type RAS at 20 ug/mL after 48 hrs by alamar blue assay; type: functional, cell-based

CC(CO)C1c2[nH]c3ccccc3c2CCN1C(=O)OC(C)(C)C (stereo not drawn)
CC50 [1]: 24.8 µM
CC50 (U2OS): 17.8 µM
inhibition [2]: inactive
CC50 [3]: 60.7 µM
CC50 (RKO): 16 µM
inhibition [4]: inactive
CC50 (MCF7): 22.1 µM
Activity (BJeLR [5]): inactive
CC50 (HT-1080): 46 µM

COC(OC)C1c2[nH]c3ccccc3c2CCN1C(=O)OCc1ccccc1 (stereo not drawn)
CC50 [1]: 52.6 µM
CC50 [6]: 10.2 µM
CC50 (U2OS): 10.2 µM
inhibition [2]: inactive
CC50 [3]: 52.6 µM
CC50 (RKO): 22.3 µM
inhibition [4]: inactive
CC50 (MCF7): 6.5 µM

CN[C@@H]1C[C@H]2O[C@@](C)([C@@H]1OC)n1c3ccccc3c3c4c(c5c6ccccc6n2c5c31)C(=O)NC4
Activity (BJeLR [7]): Active
Activity (BJeH [8]): Active

COC(=O)c1ccc(C2c3[nH]c4ccccc4c3CC(C(=O)OC)N2C(=O)CCl)cc1 (stereo not drawn)
Activity (BJeLR [9]): Active
Activity (BJeLR [10]): Active
Activity (BJeLR [11]): Active
Activity (BJeH [12]): inactive
Activity (BJeH [13]): Active

CC(CC1C(=O)N(C)C(=O)N(C)C1=O)C1c2c(c3ccccc3n2C(=O)OC(C)(C)C)CCN1C(=O)OC(C)(C)C (stereo not drawn)
CC50 [1]: 16.9 µM
CC50 [6]: 35.2 µM
CC50 (U2OS): 12.1 µM
inhibition [2]: inactive
Activity (BJeH [14]): inactive
CC50 (RKO): 11.4 µM
inhibition [4]: inactive
CC50 (MCF7): 9.8 µM
CC50 (HT-1080): 14.6 µM
